Values after ≈ are worked out from the molar mass of the structure shown. Active and inactive are the calls of the source. The rule behind the calls is not given here.
What was measured:
CD40-CD40L [1] = biological target: T1, CD40-CD40L (Homo sapiens, UniProt P25942+P29965); assay: Ratio of IC50 for human Fc-conjugated CD40/FLAG-tagged biotinylated CD40L costimulatory protein-protein interaction in presence of Triton-X 100 to IC50 for human Fc-conjugated CD40/FLAG-tagged biotinylated CD40L costimulatory protein-protein interaction in absence of Triton-X 100; type: protein assay
Summary of the method: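 CD40-Fc (0.3 µg/mL) coated, FLAG-CD40L (0.02 µg/mL) binding, 1 h, anti-FLAG HRP/TMB read at 450 nm. Run with and without the non-ionic detergent Triton X-100 at 0.01% to test for colloidal aggregation. IC50 taken from log inhibitor vs. response fits in each condition.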
Target sequence in this assay (P25942 21-277 limits assumed): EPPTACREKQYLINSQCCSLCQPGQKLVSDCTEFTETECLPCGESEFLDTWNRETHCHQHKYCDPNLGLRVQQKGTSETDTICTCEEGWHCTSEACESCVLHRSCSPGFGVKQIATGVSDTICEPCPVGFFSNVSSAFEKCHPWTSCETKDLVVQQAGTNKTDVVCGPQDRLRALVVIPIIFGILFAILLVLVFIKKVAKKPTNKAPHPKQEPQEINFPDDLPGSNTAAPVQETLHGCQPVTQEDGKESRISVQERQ
Target sequence in this assay (P29965 113-261 partner limits assumed): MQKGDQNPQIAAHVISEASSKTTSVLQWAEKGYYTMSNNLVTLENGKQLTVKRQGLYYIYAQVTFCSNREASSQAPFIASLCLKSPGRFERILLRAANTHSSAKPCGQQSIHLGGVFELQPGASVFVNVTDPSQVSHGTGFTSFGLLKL

CD40-CD40L [2] = biological target: T1, CD40-CD40L; assay: Inhibition of interaction of CD40 in promoter/enhancer region of aicda-fused Ds-Red reporter transfected human B cells with recombinant human CD40L assessed as reduction in CD40L/IL-4-induced B cell activation by measuring AID expression after 2 days by flow cytometric analysis
Summary of the method: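 Primary human B cells transduced by spinoculation (1.5 h, 2,500g, 32°C, polybrene 8 µg/mL) with aicda promoter/enhancer–DsRed lentivirus. Cells at 1.25 × 10^5/mL in IMDM with 10% FBS, stimulated with IL-4 and CD40L (each 0.2 µg/mL) plus graded compound for 2 days at 37°C. DsRed read by flow cytometry. Anti-CD40L mAb 33.3 nM and CpG 1 µg/mL as controls; n=3.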

[3] = Inhibition of human Fc-conjugated TNF-R/FLAG-tagged biotinylated TNFalpha protein-protein interaction incubated for 1 hr by ELISA-type assay
THP-1 [4] = assay: Cytotoxicity against human THP1 cells assessed as reduction in cell viability at 100 to 200 uM after 48 hrs by MTT assay; type: cell-based; conditions: thp-1, 48 h
Summary of the method: (§1)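 THP-1 cells grown in RPMI-1640 with 10% FBS, starved 24 h in FBS-free medium, then seeded at 50,000 cells/well with compounds diluted in the same medium. Incubated 48 h at 37°C, MTT added for a further half hour, formazan read at 490 nm. Data converted to percent inhibition; duplicate or triplicate wells, at least three independent experiments.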

CD40-CD40L [5] = biological target: T1, CD40-CD40L; assay: Inhibition of interaction of CD40 (unknown origin) transfected in HEK Blue cells with recombinant human CD40L assessed as reduction in CD40L-induced NF-kappaB activation after 18 hrs by spectrophotometry based SEAP reporter gene assay; type: cell-based
CD40-CD40L [6] = biological target: T1, CD40-CD40L; assay: Inhibition of interaction of CD40 in human THP-1 cells with recombinant human CD40L assessed as reduction in CD40L-induced […] upregulation after 48 hrs by DAPI-staining based flow cytometric analysis; type: cell-based
Summary of the method: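 THP-1 cells serum-starved 24 h, then stimulated with rhCD154 (MegaCD40L) at 0.5 µg/mL plus graded compound in FBS-free RPMI for 48 h at 37°C, 5% CO2. Stained for HLA-DR, then DAPI just before flow cytometry. Marker quantified in live (DAPI-negative) cells.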
Target sequence in this assay (P25942 21-277 limits assumed): as the sequence (P25942 21-277 limits assumed) above
Target sequence in this assay (P29965 113-261 partner limits assumed): as the sequence (P29965 113-261 partner limits assumed) above

CD40-CD40L [7] = biological target: T1, CD40-CD40L; assay: Inhibition of interaction of CD40 in human B cells with recombinant human CD40L assessed as reduction in CD40L-induced cell proliferation after 48 hrs by BrdU incorporation-based ELISA
Summary of the method: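 CD19+ B cells from healthy-donor PBMC (magnetic bead selection, >90% CD19+) at 2 × 10^5 cells/mL in IMDM with 10% FBS, ITS and rhIL-4 at 0.2 µg/mL. Activated with rhCD154 (MegaCD40L) at 0.1 µg/mL plus graded compound for 48 h. BrdU then added for another 48 h; incorporation read by colorimetric ELISA.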
Target sequence in this assay (P25942 21-277 limits assumed): as the sequence (P25942 21-277 limits assumed) above
Target sequence in this assay (P29965 113-261 partner limits assumed): as the sequence (P29965 113-261 partner limits assumed) above

[8] = biological target: MAC1-CD40L (Homo sapiens) (UniProt P05107+P11215+P29965); assay: Inhibition of human Fc-conjugated Mac1/FLAG-tagged biotinylated CD40L protein-protein interaction incubated for 1 hr by ELISA-type assay
Sequence of MAC1-CD40L (Homo sapiens) (P05107 whole entry, looked up, other chains not shown): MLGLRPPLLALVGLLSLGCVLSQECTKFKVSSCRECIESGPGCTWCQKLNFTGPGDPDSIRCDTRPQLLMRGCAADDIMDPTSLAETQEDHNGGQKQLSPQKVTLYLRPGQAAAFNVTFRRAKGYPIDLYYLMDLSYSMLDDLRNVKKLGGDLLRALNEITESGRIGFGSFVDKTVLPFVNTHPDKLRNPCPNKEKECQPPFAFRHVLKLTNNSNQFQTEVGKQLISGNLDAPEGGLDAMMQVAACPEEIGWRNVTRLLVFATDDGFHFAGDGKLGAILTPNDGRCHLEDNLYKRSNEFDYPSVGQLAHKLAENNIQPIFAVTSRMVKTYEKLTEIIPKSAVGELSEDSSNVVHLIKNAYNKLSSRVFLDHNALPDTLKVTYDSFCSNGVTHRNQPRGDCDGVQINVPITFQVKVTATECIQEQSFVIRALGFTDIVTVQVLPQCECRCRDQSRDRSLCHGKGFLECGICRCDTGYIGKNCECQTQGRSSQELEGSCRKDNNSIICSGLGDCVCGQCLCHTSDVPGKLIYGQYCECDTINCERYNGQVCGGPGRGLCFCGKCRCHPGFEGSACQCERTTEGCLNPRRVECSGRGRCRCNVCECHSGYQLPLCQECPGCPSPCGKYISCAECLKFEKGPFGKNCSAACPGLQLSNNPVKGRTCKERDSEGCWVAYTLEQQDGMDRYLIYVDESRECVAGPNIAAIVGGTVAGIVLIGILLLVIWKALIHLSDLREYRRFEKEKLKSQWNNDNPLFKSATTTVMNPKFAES
Sequence of MAC1-CD40L (Homo sapiens) (P29965 whole entry, looked up, other chains not shown): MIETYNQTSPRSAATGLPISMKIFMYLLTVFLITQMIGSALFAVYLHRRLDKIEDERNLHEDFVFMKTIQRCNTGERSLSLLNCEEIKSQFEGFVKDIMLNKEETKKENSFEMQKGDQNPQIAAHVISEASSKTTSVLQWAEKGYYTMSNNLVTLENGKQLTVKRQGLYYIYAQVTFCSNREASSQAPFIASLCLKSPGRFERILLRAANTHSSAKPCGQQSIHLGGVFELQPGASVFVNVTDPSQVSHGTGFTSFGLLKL
Summary of the method: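 Fc-conjugated Mac-1 coated overnight at 4°C at 0.4 µg/mL; blocked with PBS/Tween/BSA. FLAG-tagged CD40L at 0.2 µg/mL added with graded compound in HEPES binding buffer (pH 7.2) for 1 h. Detection with anti-FLAG HRP/TMB at 450 nm. Data converted to percent inhibition and fitted to a log inhibitor curve.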

CD40-CD40L [9] = biological target: T1, CD40-CD40L; assay: Inhibition of human Fc-conjugated CD40/FLAG-tagged biotinylated CD40L costimulatory protein-protein interaction incubated for 1 hr by ELISA-type assay
[10] = Solubility of the compound in water; type: physicochemical; conditions: buffer
Summary of the method: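 Saturated solution in distilled water, concentration measured by C18 HPLC (60:40 water:acetonitrile, 2.0 mM ammonium acetate, UV 254 nm). Calibration standards were made from known amounts dissolved in 20% w/v aqueous HPβCD. Compounds were tested as triethylamine salts unless stated otherwise.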

Homo sapiens = species on record: Homo sapiens; assay: Selectivity ratio of IC50 for human Fc-conjugated TNF-R/FLAG-tagged biotinylated TNFalpha protein-protein interaction to IC50 for human Fc-conjugated CD40/FLAG-tagged biotinylated CD40L costimulatory protein-protein interaction
Summary of the method: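 Cell-free plate binding: TNF-R-Fc and CD40-Fc each coated at 0.3 µg/mL. FLAG-tagged TNF-α or CD40L, each at 0.02 µg/mL, added with graded compound for 1 h in HEPES buffer, pH 7.2. Anti-FLAG HRP/TMB detection at 450 nm. IC50s come from log inhibitor fits.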

Salmonella typhimurium = assay: Mutagenicity in Salmonella typhimurium TA100 up to 500 uM measured daily up to day 6 by Ames test; type: toxicity; conditions: salmonella enterica subsp. enterica serovar typhimurium
Summary of the method: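 Muta-Chromplate Ames format with S. typhimurium TA-100, reconstituted and grown overnight (16–18 h) at 37°C, then added to reaction mixture with compound at 0.1 to 500 μM (DMSO ≤2.5% final). Plated one plate per condition, incubated at 37°C, positive wells counted daily. Controls were background, NaN3 positive and sterility plates; significance from the manufacturer's tables.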

THP-1 [11] = assay: Cytotoxicity against human THP1 cells assessed as reduction in cell viability at 100 uM after 48 hrs by MTT assay; type: cell-based; conditions: thp-1, 48 h; summary of the method: as §1
Mus musculus [12] = assay: In vivo inhibition of alloantigen-induced T cell response in sc dosed BALB/c mouse injected with DBA-2 mouse splenocytes assessed as reduction in splenocyte-mediated increase in draining popliteal lymph node cells administered as bid from 1 day before alloantigen challenge to 3 days post alloantigen challenge; type: functional, organism-based
Summary of the method: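 Female BALB/c recipients (10–12 weeks) got a footpad injection of 1 × 10^7 splenocytes from male DBA-2 donors. Compound given s.c. at 20–60 mg/kg b.i.d. from day -1 to 3 in 20% HPβCD; MR-1 anti-CD40L (20 mg/kg, days -1 and 0) as positive control. Draining popliteal nodes taken 3 days after challenge and cells counted; n = 3–4 per group, mean ± SD.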

Mus musculus [13] = assay: Toxicity in C57BL6 mouse implanted with BALB/c mouse skin graft at 30 mg/kg, sc administered daily for 2 weeks; type: organism-based; conditions: in vivo, 336 h
Summary of the method: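 C57BL/6 recipients carried full-thickness BALB/c ear skin grafts on the dorsal thorax. They received CTLA4-Ig 250 μg on days 0, 2, 4 and 6, plus compound at 30 mg/kg s.c. daily in 20% w/v HPβCD over two weeks, and were watched for signs of toxicity. 5–8 mice per group.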

[14] = Elimination half life in C57BL6 mouse at 60 mg/kg, sc administered as single dose measured up to 24 hrs by HPLC analysis; type: ADME, organism-based; conditions: in vivo, read-out: beta t1/2 (converted)
Summary of the method: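 Single s.c. dose of 1.6 mg/mouse (~60 mg/kg) in 250 µL 20% w/v HPβCD to male C57BL/6 mice, 10 weeks old (n = 4). Tail blood (50 µL) drawn at 0, 0.5, 1, 2, 4, 6 and 24 h. Plasma quantified by C18 HPLC (60:40 water:acetonitrile with 2.0 mM ammonium acetate, 254 nm), calibration linear over 1 to 500 µg/mL.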

O=C1OC2(c3ccccc31)c1cc(I)c(O)c(I)c1Oc1c2cc(I)c(O)c1I
Ratio IC50 (CD40-CD40L [1]): 1.04

O=C(Nc1ccc(-c2ccc(C(=O)Nc3ccc(C(=O)O)c4ccccc34)cc2)cc1)c1ccc([N+](=O)[O-])cc1
IC50 (CD40-CD40L [2]): 15.9 µM
inhibition (CD40-CD40L [2]): Dose-dependent effect
IC50 [3]: > 1000 µM
Activity (THP-1 [4]): Toxic
IC50 (CD40-CD40L [5]): 9.4 µM
inhibition (CD40-CD40L [5]): Dose-dependent effect
inhibition (CD40-CD40L [6]): Dose-dependent effect
inhibition (CD40-CD40L [7]): Dose-dependent effect
inhibition [8]: Active
IC50 (CD40-CD40L [9]): 0.36 µM
inhibition (CD40-CD40L [9]): Dose-dependent effect
solubility [10]: 17 µM (≈ 9.04 µg/mL)

O=C(Nc1ccc(-c2ccc(C(=O)Nc3cccc4cccc(S(=O)(=O)O)c34)cc2)cc1)c1ccc2[nH]nnc2c1
Ratio IC50 (Homo sapiens): > 100
IC50 [3]: > 1000 µM
IC50 (CD40-CD40L [9]): 0.99 µM
inhibition (CD40-CD40L [9]): Dose-dependent effect

O=C(Nc1ccc(C(=O)Nc2cccc3cccc(S(=O)(=O)O)c23)cc1)c1ccc([N+](=O)[O-])cc1
Ratio IC50 (Homo sapiens): > 100
IC50 [3]: > 1000 µM
inhibition [8]: Active

O=C(Nc1ccc(-c2ccc(C(=O)Nc3cccc4cccc(S(=O)(=O)O)c34)cc2)cc1)c1ccc([N+](=O)[O-])cc1
IC50 (CD40-CD40L [2]): 13.2 µM
inhibition (CD40-CD40L [2]): Dose-dependent effect
IC50 [3]: > 1000 µM
IC50 (CD40-CD40L [5]): 10.3 µM
inhibition (CD40-CD40L [5]): Dose-dependent effect
inhibition (CD40-CD40L [6]): Dose-dependent effect
inhibition (CD40-CD40L [7]): Dose-dependent effect
Activity (Salmonella typhimurium): Non-Toxic
inhibition [8]: Active
Activity (THP-1 [11]): Non-Toxic
IC50 (CD40-CD40L [9]): 0.31 µM
inhibition (CD40-CD40L [9]): Dose-dependent effect
solubility [10]: 7 µM (≈ 3.97 µg/mL)

CSCC[C@H](NC(=O)[C@@H](NC(=O)[C@H](Cc1ccc(O)cc1)NC(=O)[C@H](Cc1ccc(O)cc1)NC(=O)CNC(=O)[C@H](CCCCN)NC(=O)[C@H](CCCCN)NC(=O)[C@H](C)NC(=O)[C@H](Cc1c[nH]c2ccccc12)NC(=O)[C@H](CCC(N)=O)NC(=O)[C@H](CC(C)C)NC(=O)[C@@H](N)C(C)C)[C@@H](C)O)C(=O)N[C@@H](CCCCN)C(=O)N[C@@H](CO)C(=O)N[C@@H](CC(N)=O)C(=O)O
inhibition (CD40-CD40L [9]): inactive

Nc1ccc(C(=O)Nc2ccc(-c3ccc(C(=O)Nc4cccc5cccc(S(=O)(=O)O)c45)cc3)cc2)cc1
Ratio IC50 (Homo sapiens): > 100
IC50 [3]: 887 µM
Activity (THP-1 [4]): Toxic
inhibition [8]: Active
IC50 (CD40-CD40L [9]): 301 µM

O=C(Nc1ccc2c(O)c(/N=N/c3ccc(/N=N\c4ccc(S(=O)(=O)O)cc4)cc3S(=O)(=O)O)c(S(=O)(=O)O)cc2c1)Nc1ccc2c(O)c(/N=N/c3ccc(/N=N\c4ccc(S(=O)(=O)O)cc4)cc3S(=O)(=O)O)c(S(=O)(=O)O)cc2c1
IC50 (CD40-CD40L [5]): 42.7 µM
inhibition (CD40-CD40L [5]): Dose-dependent effect
inhibition [8]: Active
IC50 (CD40-CD40L [9]): 2.26 µM

COC(=O)c1ccc(C(=O)Nc2ccc(-c3ccc(C(=O)Nc4cccc5cccc(S(=O)(=O)O)c45)cc3)cc2)cc1
IC50 (CD40-CD40L [2]): 4.5 µM
inhibition (CD40-CD40L [2]): Dose-dependent effect
inhibition (Mus musculus [12]): Active
IC50 [3]: 992 µM
IC50 (CD40-CD40L [5]): 17.1 µM
inhibition (CD40-CD40L [5]): Dose-dependent effect
inhibition (CD40-CD40L [6]): Dose-dependent effect
inhibition (CD40-CD40L [7]): Dose-dependent effect
Activity (Salmonella typhimurium): Non-Toxic
inhibition [8]: Active
Activity (THP-1 [11]): Non-Toxic
IC50 (CD40-CD40L [9]): 0.17 µM
inhibition (CD40-CD40L [9]): Dose-dependent effect
Activity (Mus musculus [13]): Non-Toxic
half-life [14]: 2 h
solubility [10]: 240 µM (≈ 139 µg/mL)

H-VLQWAEKGYYTMSNN-OH
IC50 (CD40-CD40L [9]): 154 µM

O=C(Nc1ccc(-c2ccc(C(=O)Nc3ccc(S(=O)(=O)O)c4ccccc34)cc2)cc1)c1ccc([N+](=O)[O-])cc1
Ratio IC50 (Homo sapiens): > 100
IC50 [3]: 479 µM
IC50 (CD40-CD40L [9]): 2.33 µM
inhibition (CD40-CD40L [9]): Dose-dependent effect

— ChEMBL document CHEMBL4017546, “Small-Molecule Inhibitors of the CD40-CD40L Costimulatory Protein-Protein Interaction” (J Med Chem, 2017)
